Experiment [1] has as its target Ribosomal protein S6 kinase alpha-5 (Homo sapiens) (UniProt O75582). Kind of experiment: Inhibition of MSK1 (unknown origin) at 1 uM relative to control. In outline:
(§1)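 Single-concentration screen of each compound against a 59-protein-kinase panel, run at 10 µM or 1 µM. Activity relative to control is shown as a heat map across the panel.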

For experiment [2], the target named is Maternal embryonic leucine zipper kinase (Homo sapiens) (UniProt Q14680). The experiment is described as follows: Inhibition of MELK (unknown origin) at 1 uM relative to control. In outline:
as §1

Experiment [3] has as its target Protein kinase C alpha type (Homo sapiens) (UniProt P17252). The experiment is described as follows: Inhibition of PKCa (unknown origin) at 1 uM relative to control. The procedure, abridged:
as §1

The target in experiment [4] is T1, Serine/threonine-protein kinase Chk1 (Homo sapiens) (UniProt O14757).
T1 sequence (whole entry): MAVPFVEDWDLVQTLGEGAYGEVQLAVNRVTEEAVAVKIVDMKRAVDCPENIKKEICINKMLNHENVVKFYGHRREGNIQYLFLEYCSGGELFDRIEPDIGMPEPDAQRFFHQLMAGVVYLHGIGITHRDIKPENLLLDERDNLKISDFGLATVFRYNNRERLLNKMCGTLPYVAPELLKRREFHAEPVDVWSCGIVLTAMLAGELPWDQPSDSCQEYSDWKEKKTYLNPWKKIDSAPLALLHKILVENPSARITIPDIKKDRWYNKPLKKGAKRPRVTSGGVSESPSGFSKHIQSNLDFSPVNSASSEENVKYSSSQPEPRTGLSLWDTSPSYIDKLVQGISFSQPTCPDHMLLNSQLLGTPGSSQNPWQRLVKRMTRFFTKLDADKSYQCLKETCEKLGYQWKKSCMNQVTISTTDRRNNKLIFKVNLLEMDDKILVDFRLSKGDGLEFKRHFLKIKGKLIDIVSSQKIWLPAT
Kind of experiment: Inhibition of CHK1 (unknown origin) at 1 uM relative to control. In outline:
(§2)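 Single-point screen of each compound against a panel of 59 protein kinases, at 1 or 10 μM. The panel data are also summarised as a rescaled geometric mean selectivity score.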

The target of experiment [5] is T2, Serine/threonine-protein kinase 3 (Homo sapiens) (UniProt Q13188).
T2 sequence (whole entry): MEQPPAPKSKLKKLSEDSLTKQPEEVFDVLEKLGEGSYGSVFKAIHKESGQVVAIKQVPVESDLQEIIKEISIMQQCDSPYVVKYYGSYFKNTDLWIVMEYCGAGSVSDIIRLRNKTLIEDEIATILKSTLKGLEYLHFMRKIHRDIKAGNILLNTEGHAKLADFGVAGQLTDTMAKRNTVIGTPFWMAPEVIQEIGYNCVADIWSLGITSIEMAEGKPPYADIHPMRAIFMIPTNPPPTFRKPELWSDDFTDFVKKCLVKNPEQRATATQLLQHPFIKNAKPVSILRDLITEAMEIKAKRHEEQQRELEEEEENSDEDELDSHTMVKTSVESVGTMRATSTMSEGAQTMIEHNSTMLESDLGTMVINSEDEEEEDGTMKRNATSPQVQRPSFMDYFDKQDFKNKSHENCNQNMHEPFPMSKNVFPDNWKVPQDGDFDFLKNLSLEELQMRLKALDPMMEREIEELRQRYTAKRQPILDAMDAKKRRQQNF
Kind of experiment: Inhibition of MST2 (unknown origin) at 1 uM relative to control. In outline:
as §1

Experiment [6] addresses Ribosomal protein S6 kinase alpha-1 (Homo sapiens) (UniProt Q15418). The experiment is described as follows: Inhibition of RSK1 (unknown origin) at 1 uM relative to control. The procedure, abridged:
as §1

Experiment [7] addresses T3, Serine/threonine-protein kinase BRSK2 (Homo sapiens) (UniProt Q8IWQ3).
T3 sequence (whole entry): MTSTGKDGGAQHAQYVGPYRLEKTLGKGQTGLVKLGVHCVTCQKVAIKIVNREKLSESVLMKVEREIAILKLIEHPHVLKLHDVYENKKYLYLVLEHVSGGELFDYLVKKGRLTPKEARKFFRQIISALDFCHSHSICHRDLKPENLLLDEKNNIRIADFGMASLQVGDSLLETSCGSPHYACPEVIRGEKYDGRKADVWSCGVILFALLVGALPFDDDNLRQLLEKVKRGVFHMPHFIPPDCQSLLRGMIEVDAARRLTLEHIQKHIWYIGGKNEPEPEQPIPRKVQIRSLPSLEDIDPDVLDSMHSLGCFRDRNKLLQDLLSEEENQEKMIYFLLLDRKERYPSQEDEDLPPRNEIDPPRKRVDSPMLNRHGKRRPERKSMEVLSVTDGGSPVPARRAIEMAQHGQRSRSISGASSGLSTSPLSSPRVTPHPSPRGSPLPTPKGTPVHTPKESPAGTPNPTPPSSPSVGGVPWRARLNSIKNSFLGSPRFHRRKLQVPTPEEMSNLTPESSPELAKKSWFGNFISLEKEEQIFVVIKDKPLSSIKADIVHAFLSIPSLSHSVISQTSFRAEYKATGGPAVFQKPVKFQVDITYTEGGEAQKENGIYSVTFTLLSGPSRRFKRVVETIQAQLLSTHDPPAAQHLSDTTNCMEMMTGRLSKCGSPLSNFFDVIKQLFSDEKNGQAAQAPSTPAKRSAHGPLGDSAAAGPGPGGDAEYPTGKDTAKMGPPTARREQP
The experiment is described as follows: Inhibition of BRSK2 (unknown origin) at 1 uM relative to control. In outline:
as §2

In experiment [8] the target is Tyrosine-protein kinase Yes (Homo sapiens) (UniProt P07947). The experiment is described as follows: Inhibition of YES1 (unknown origin) at 1 uM relative to control. In outline: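 Single-concentration screen across a panel of 59 protein kinases, with each compound tested at one fixed concentration. The read-out is residual kinase activity relative to control. Panel results are also condensed into a rescaled geometric mean (RGM) selectivity score.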
Chain of Tyrosine-protein kinase Yes (Homo sapiens) (P07947 2-543 limits assumed): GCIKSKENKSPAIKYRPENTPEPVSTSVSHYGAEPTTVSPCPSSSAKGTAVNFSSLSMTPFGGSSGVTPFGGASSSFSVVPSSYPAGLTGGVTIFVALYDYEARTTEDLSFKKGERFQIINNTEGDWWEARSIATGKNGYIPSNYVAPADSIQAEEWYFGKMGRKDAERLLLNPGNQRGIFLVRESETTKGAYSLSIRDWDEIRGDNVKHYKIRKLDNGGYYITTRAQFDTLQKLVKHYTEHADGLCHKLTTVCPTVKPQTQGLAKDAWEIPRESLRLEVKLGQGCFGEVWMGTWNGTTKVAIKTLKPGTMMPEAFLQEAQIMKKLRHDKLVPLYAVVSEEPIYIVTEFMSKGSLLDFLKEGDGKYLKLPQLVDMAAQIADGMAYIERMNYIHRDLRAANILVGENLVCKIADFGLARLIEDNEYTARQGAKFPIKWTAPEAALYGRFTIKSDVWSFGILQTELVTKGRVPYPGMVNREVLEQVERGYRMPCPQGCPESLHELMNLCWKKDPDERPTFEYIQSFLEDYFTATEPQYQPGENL

Experiment [9] deals with Tyrosine-protein kinase CSK (Homo sapiens) (UniProt P41240). Kind of experiment: Inhibition of CSK (unknown origin) at 1 uM relative to control. The procedure, abridged: as §2
Chain of Tyrosine-protein kinase CSK (Homo sapiens) (P41240 2-450 limits assumed): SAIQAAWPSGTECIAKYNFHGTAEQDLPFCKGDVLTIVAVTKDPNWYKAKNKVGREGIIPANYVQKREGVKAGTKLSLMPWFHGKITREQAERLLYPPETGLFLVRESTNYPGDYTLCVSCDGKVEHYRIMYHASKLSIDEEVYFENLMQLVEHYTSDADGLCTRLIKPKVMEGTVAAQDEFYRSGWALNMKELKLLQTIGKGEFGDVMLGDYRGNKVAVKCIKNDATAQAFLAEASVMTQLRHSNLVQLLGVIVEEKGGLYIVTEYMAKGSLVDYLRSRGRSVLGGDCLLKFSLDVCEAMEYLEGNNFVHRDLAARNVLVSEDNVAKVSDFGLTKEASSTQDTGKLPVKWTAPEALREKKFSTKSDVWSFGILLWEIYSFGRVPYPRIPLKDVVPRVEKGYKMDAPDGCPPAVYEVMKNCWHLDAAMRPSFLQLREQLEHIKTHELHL
Experiment [10] addresses Tyrosine-protein kinase Lck (Homo sapiens) (UniProt P06239). The experiment is described as follows: Inhibition of Lck (unknown origin) at 1 uM relative to control. In outline: as §2
Experiment [11] concerns the target Serine/threonine-protein kinase Nek6 (Homo sapiens) (UniProt Q9HC98). The experiment is described as follows: Inhibition of NEK6 (unknown origin) at 1 uM relative to control. In outline:
as §1

Experiment [12] has as its target Serine/threonine-protein kinase N2 (Homo sapiens) (UniProt Q16513). The experiment is described as follows: Inhibition of PRK2 (unknown origin) at 1 uM relative to control. In outline: as §1
The target of experiment [13] is Serine/threonine-protein kinase 26 (Homo sapiens) (UniProt Q9P289). The experiment is described as follows: Inhibition of MST4 (unknown origin) at 1 uM relative to control. The procedure, abridged:
as §1

For experiment [14], the target named is Glycogen synthase kinase-3 beta (Homo sapiens) (UniProt P49841). Kind of experiment: Inhibition of GSK3b (unknown origin) at 1 uM relative to control. In outline:
as §2

Chain of Glycogen synthase kinase-3 beta (Homo sapiens) (P49841 whole entry, looked up): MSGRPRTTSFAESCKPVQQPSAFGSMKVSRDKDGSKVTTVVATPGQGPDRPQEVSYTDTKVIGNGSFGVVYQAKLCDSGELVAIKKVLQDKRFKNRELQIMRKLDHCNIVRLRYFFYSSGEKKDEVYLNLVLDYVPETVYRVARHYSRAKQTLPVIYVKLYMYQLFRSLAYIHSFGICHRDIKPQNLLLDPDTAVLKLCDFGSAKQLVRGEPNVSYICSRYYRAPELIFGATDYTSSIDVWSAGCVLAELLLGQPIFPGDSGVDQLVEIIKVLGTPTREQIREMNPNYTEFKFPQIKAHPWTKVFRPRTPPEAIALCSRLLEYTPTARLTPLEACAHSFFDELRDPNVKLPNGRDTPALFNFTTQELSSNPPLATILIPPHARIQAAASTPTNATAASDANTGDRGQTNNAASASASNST
Chain of Serine/threonine-protein kinase 26 (Homo sapiens) (Q9P289 2-416 limits assumed): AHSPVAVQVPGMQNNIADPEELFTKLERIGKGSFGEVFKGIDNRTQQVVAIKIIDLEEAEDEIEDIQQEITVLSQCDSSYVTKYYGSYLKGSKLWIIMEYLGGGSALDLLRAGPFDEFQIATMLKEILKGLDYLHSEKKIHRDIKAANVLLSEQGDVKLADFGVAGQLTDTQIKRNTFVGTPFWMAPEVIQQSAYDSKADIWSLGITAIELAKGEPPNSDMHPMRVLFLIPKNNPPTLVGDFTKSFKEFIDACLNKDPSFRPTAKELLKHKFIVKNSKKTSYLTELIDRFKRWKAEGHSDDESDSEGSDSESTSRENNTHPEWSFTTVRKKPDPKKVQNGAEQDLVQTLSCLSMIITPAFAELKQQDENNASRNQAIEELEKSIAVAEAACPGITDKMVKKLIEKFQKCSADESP
Chain of Tyrosine-protein kinase Lck (Homo sapiens) (P06239 2-509 limits assumed): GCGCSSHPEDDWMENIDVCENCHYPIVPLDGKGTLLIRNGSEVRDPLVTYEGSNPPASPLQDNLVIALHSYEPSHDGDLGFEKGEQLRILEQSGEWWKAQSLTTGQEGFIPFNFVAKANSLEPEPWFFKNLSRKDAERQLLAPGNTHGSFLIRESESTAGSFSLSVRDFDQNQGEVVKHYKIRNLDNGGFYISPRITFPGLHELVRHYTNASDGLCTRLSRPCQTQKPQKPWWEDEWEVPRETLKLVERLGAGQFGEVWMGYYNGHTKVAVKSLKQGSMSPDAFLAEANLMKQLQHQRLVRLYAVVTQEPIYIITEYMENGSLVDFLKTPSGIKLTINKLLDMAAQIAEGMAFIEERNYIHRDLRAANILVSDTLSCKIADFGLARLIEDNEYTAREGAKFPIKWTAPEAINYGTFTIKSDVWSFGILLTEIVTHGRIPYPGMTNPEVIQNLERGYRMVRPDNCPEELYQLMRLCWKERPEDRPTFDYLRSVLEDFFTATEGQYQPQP
Chain of Serine/threonine-protein kinase N2 (Homo sapiens) (Q16513 whole entry, looked up): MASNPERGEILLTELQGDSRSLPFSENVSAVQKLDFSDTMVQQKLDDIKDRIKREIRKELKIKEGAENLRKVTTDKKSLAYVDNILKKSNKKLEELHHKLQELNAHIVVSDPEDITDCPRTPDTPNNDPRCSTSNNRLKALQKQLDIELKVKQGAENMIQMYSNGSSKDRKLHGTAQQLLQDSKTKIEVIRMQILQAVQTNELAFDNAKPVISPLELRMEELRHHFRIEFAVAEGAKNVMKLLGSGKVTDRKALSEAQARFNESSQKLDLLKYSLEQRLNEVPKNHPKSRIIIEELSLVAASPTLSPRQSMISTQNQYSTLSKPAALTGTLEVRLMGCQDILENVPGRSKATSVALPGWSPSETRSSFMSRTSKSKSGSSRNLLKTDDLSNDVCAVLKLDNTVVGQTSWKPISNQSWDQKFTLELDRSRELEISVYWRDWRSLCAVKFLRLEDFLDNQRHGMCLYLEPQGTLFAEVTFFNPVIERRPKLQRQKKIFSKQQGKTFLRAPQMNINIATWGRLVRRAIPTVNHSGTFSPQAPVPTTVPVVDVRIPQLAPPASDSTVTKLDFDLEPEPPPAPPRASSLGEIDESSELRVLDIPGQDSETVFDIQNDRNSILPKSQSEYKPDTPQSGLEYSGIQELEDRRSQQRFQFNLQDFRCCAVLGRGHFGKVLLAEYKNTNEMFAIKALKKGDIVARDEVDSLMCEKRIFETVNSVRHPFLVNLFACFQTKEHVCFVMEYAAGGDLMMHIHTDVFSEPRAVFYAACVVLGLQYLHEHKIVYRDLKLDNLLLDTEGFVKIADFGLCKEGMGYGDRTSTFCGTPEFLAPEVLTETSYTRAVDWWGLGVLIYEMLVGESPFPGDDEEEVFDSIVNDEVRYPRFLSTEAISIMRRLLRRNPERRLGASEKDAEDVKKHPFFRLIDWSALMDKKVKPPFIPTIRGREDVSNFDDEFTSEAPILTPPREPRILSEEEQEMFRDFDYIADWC
Chain of Ribosomal protein S6 kinase alpha-1 (Homo sapiens) (Q15418 whole entry): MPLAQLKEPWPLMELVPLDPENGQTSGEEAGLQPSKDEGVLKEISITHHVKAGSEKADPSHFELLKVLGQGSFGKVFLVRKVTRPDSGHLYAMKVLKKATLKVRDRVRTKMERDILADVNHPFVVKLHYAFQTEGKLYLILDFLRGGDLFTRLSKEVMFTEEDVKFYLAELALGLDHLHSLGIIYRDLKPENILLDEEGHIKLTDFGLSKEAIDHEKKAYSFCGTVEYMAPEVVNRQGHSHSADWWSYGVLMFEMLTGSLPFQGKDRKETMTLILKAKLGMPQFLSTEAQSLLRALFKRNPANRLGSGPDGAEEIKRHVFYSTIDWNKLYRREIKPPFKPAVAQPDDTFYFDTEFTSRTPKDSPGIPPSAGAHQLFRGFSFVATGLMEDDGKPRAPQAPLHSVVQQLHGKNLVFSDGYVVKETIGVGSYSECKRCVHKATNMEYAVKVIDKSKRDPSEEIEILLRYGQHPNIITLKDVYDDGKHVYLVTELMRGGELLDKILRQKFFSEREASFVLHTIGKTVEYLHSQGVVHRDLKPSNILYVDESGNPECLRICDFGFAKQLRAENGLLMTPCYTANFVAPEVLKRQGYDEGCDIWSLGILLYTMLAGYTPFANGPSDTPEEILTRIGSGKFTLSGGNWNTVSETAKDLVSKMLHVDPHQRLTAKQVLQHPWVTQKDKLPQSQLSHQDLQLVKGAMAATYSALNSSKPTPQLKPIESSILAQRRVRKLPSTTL

For orientation: inhibition means the drop in the measured response relative to a control, in per cent. On to `c1cc(-c2n[nH]c3ccnc(OC4CCOCC4)c23)cc(N2CCOCC2)n1`, for which the inhibition in [1] came out at 0%; in experiment [2], 79%; in experiment [3], 0%; in experiment [4], 0%; in experiment [5], 7%; in [6] it was 3%. For the same compound, the inhibition in experiment [7] is 0%; in experiment [8], 9%; in experiment [9], 0%; in [10], 8%; in experiment [11] it was 0%; in experiment [12], 0%. The inhibition in experiment [13] came to 3%; in experiment [14] it was 36%.
In the case of `CC(C)n1cc(-c2n[nH]c3ccnc(OC4CCOCC4)c23)cn1`, the inhibition worked out at 18% in experiment [1]; 84% in [2]; 0% in [3]; 5% in [4]; 40% in experiment [5]; 62% in [6]. Besides, the inhibition was determined as 19% in [7]; 0% in experiment [8]; 0% in experiment [9]; 0% in [10]; 0% in experiment [11]; 24% in [12]. Besides, the inhibition in experiment [13] is 47%; in experiment [14], 90%.
